Data taken from PMC3535268 (Journal of neuroscience methods, 2011).
Read-outs that look alike come from different tables or passages of the source.

Assays:
Format in all cases: biochemical, Fischer 344 rats
[1] = tested on: Complex II dependent oxygen consumption; settings: log dose response; no observed differences across brain regions
Outline: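 Brain regions dissected from 16-week male rats; mitochondria purified by differential centrifugation, nitrogen disruption at 1200 psi and Ficoll gradient. Wells got 2.5 or 5 μg protein, were spun 200 × g, and were overlaid with respiration buffer pH 7.2 at 37 °C. […] 5–6 rats/group; two-way ANOVA.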

Mitochondrial Complex I = Mitochondrial Complex I (Rattus norvegicus, UniProt P03889+Q641Y2); experiment: Mitochondrial Complex I enzyme activity assay
[2] = tested on: Complex I driven oxygen consumption; settings: cortical mitochondria
Outline: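 Cortical mitochondria were isolated by differential centrifugation, nitrogen bomb and Ficoll purification, then seeded on XF24 plates in respiration buffer (mannitol/sucrose/BSA/HEPES/MgCl/KH2PO4, pH 7.2, 37 °C). A modified protocol repeatedly measured O2 consumption in the same well after injecting low rotenone (10 fM, 10 pM, 10 nM; diluted in ethanol). 5–6 rats/group; two-way ANOVA with post hoc tests.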

Chain of Mitochondrial Complex I (Q641Y2 34-463): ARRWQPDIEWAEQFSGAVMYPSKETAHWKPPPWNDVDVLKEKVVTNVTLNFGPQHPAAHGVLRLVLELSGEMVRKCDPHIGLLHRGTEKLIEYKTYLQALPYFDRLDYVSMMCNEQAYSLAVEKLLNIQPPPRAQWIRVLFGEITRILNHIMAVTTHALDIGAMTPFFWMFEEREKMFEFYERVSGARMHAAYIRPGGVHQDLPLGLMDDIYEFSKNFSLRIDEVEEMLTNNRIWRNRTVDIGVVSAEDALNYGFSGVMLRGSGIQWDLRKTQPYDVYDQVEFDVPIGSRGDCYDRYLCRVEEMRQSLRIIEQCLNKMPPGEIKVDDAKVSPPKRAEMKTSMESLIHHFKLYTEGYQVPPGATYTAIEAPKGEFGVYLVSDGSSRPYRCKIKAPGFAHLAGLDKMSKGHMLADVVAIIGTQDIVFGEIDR
Chain of Mitochondrial Complex I (P03889 whole entry): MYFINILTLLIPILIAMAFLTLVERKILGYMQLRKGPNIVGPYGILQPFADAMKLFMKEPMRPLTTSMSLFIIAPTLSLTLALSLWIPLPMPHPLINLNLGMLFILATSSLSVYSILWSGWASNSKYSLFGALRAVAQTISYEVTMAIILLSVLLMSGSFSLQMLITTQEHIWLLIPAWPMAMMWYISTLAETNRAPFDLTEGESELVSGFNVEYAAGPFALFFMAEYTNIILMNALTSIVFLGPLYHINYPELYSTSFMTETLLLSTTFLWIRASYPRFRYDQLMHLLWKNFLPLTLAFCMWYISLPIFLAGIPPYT

Structure (SMILES)	effect on mitochondrial driven oxygen consumption (Complex II) [1]	IC50 (Mitochondrial Complex I) [nM]	effect on mitochondrial oxygen consumption ([2]; 10 pM rotenone, up to 8 min following exposure)	effect on mitochondrial oxygen consumption ([2]; 10 nM rotenone)	effect on mitochondrial oxygen consumption ([2]; 10 fM rotenone)
O=C(O)CC(=O)O [malonate]	dose dependent decrease	–	–	–	–
C=C(C)[C@H]1Cc2c(ccc3c2O[C@@H]2COc4cc(OC)c(OC)cc4[C@@H]2C3=O)O1 [rotenone]	–	0.163 to 0.238	did not result in any reduction in oxygen consumption	significant reduction in mitochondrial oxygen consumption immediately following exposure	no reduction in oxygen consumption
